From PubChem BioAssay
CHO parental Ca: counter-screen: ATP calcium response change in parental CHO cells | parental CHO-K1, ATP-induced calcium, Fluo-8 fluorescence | inhibition, % at 5.6 µM | 0.63% of 330,000 active;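 active = inhibition above that plate's mean sample inhibition plus 3 SD, cut at about 26% in these data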
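Assay system: parental CHO cells; Read-out basis: percent inhibition of ATP-evoked calcium rise, normalized to controls; Benchmarks: ATP and no-ATP DMSO wells; Compound dosing: single nominal dose of 5.6 µM per compound; Signal: Fluo-8 calcium dye fluorescence; Also added: ATP as calcium-mobilizing challenge; Repeats: singlicate.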
GalR3 antag: antagonists of human GalR3; 0.44% of 360,000 active; AID 651719; HEK293 GalR3-CNG cAMP membrane potential fluorescence; galR3 body fused to GalR1 C-terminus; inhibition, % at 3 µM;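 active = inhibition above the screen-wide average plus 3 SD, cut at about 13% in these data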;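 note: forskolin and galanin both at EC90 stimulate the cells; cAMP rise reported by CNG channel membrane potential dye signal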
Target sequence (O60755 1-299 limits assumed): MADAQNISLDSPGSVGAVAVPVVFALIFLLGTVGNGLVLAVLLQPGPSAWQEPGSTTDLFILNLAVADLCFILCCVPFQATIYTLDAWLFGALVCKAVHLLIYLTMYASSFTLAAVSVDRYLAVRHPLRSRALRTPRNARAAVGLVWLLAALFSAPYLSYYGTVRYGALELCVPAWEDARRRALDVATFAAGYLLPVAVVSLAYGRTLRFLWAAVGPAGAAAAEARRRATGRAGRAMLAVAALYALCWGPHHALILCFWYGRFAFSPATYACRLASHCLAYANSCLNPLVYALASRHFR
GPR7 antag: blocks human GPR7 receptor signaling | GPR7-expressing cells, fluorescence antagonist assay | inhibition, % at 4.4 µM | 1.1% of 290,000 active | AID 1861; in the data active = inhibition above about 16%, passing the limit was not always enough;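 note: cells stimulated with the agonist NPW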
Target sequence (P48145 whole entry, looked up): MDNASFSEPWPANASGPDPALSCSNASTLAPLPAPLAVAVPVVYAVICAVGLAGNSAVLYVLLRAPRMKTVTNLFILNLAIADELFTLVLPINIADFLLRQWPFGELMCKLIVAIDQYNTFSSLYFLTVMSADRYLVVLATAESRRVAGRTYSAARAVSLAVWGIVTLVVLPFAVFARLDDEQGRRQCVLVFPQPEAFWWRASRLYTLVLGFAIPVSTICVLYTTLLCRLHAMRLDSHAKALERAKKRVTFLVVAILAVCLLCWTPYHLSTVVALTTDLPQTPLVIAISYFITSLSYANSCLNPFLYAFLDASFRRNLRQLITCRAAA
OX1R antag-1: human HCRTR1 antagonism; CHO/OX1R cells, Fluo-8 calcium fluorescence, orexin A; inhibition, % at 5 µM; 0.43% of 330,000 active; AID 434989;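 active = inhibition above its plate's threshold, mean inhibition of all tested compounds on the plate plus 3 SD, cut at about 37% in these data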
OX1R antag-2: blocks the human orexin 1 receptor; OX1R-expressing cells, FRET antagonist read-out; inhibition, % at 6.6 µM; 1.8% of 330,000 active; in the data active = inhibition mostly above about 38%, no sharp cut-off; inactive = mostly below about 40%
OX1R Fluo8 conf: OX1R (human) antagonism, confirmed; shares compounds with OX1R antag-1; CHO/OX1R cells, orexin A calcium Fluo-8 fluorescence; inhibition, % at 5 µM; 38% of 1,100 active; AID 492963; in the data active = inhibition above about 29%
CHO Ca triplic: counter-screen for OX1R antagonists: effect in parental CHO cells. shares compounds with OX1R antag-1. parental CHO-K1, ATP-induced calcium, Fluo-8 fluorescence. inhibition, % at 5.6 µM. 9.3% of 1,100 active. AID 492965;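 active = inhibition above a per-plate limit, the mean inhibition of that plate's test compounds plus 3 SD, cut at about 25% in these data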
A number is an active result; – = inactive; · = not tested or not shown. Most compounds without a hit are left out; they make up all but 3.1% or so of the library.

SMILES	CHO parental Ca	GalR3 antag	GPR7 antag	OX1R antag-1	OX1R antag-2	OX1R Fluo8 conf	CHO Ca triplic
O=c1cc(CN2CC(O)Cc3ccc4ccccc4c32)nc2sccn12 (stereo not drawn)	–	–	–	71	–	57	–
Nc1sc2c(c1C(=O)c1ccccc1)CCCC2	–	–	–	–	–	·	·
COc1cccc(-c2csc(N3CCN(C(=O)Nc4ccc(Cl)cc4)CC3)n2)c1	–	–	–	–	–	–	–
CC(C)(C)c1cc(C(=O)CCN2CCOCC2)cc(C(C)(C)C)c1O	–	–	–	–	–	–	–
CCOC(=O)c1sc(N)nc1C(C)(C)C	–	–	–	–	–	–	–
COc1cccc(CN(C)C(=O)c2ccccc2Sc2ccccc2C#N)c1	–	–	–	–	–	·	·
OC(c1ccc(F)c(F)c1)c1nc(-c2ccncc2)cs1 (stereo not drawn)	·	–	·	·	·	·	·
C[C@H]1CC[C@H]2C(=O)N3[C@H](c4cccc(N5CCCC5=O)c4)[C@@H](C)CC[C@H]3C(=O)N2[C@@H]1c1cccc(N2CCCC2=O)c1	–	·	–	–	–	·	·
CC(=O)Oc1cccc(NC(=O)c2cccc(C(=O)Nc3cccc(OC(C)=O)c3)c2)c1	–	–	–	52	–	–	–
COc1cc(/C=N/n2cnnc2)ccc1OCCOc1ccccc1	–	–	–	–	–	·	·
O=C(C1CCN(c2ncnc3c2nc2n3CCCCC2)CC1)N1CCN(c2ccccc2F)CC1	–	–	–	–	–	·	·
CCN(CC(O)Cn1c2ccccc2c2ccccc21)S(=O)(=O)c1ccc(C)cc1 (stereo not drawn)	–	–	–	–	–	·	·
COc1ccccc1CNS(=O)(=O)c1cc(C)ccc1OC	–	–	–	–	–	·	·
COC(=O)C1=C(C)N(Cc2ccccc2C(F)(F)F)C(=NCc2ccccc2C(F)(F)F)NC1c1ccc(Cl)cc1 (stereo not drawn)	·	–	·	·	·	·	·
CCNC(=S)N(Cc1ccc2c(c1)OCO2)C1CC(=O)N(c2ccc(F)cc2)C1=O (stereo not drawn)	–	–	–	57	–	–	–
COc1cccc(-c2sc3ccc(OC)cc3c2-c2ccc(OCCN(C)C)cc2)c1	–	–	·	59	–	37	–
Cc1nc(C)c(-c2ccc(SCC(=O)Nc3ccc(C)c(Cl)c3)nn2)s1	–	–	–	–	–	·	·
COc1ccccc1C(=O)COC(=O)c1ccc(N(C)C)cc1	–	–	–	–	–	–	–
Cc1ccc(C(=O)OCn2ncc(Cl)c(Cl)c2=O)cc1	–	–	–	–	–	73	–
Cc1ccc(/C=C2\Sc3ccccc3C2=O)s1	–	–	–	–	–	34	–
CCn1c(=O)c(=O)[nH]c2cc(C(=O)NC3CC3)ccc21	–	–	–	–	–	·	·
CC[C@@H](C(=O)[C@@H](C)[C@@H](O)[C@H](C)[C@@H]1O[C@@H]([C@@H](CC)C(=O)O)CC[C@@H]1C)[C@H]1O[C@]2(C=C[C@@H](O)[C@]3(CC[C@@](C)([C@H]4CC[C@](O)(CC)[C@H](C)O4)O3)O2)[C@H](C)C[C@@H]1C	·	–	·	·	·	·	·
CN(c1ccc(OCC(=O)NCCc2ccccc2)cc1)S(=O)(=O)c1ccc(Cl)cc1	–	–	·	–	–	–	–
CCOC(=O)c1cccc(NC(=O)c2cc3ccccc3o2)c1	·	–	–	·	·	·	·
COc1ccc(CC(=O)N/N=C(\C)CC(=O)Nc2ccc(N(C)C)cc2)cc1	–	–	–	–	–	·	·
SMILES	CHO parental Ca	GalR3 antag	GPR7 antag	OX1R antag-1	OX1R antag-2	OX1R Fluo8 conf	CHO Ca triplic
COc1cc(C(=O)N2CCN(c3cccc(C(F)(F)F)c3)CC2)ccc1OCC(=O)N1CCOCC1	·	–	·	·	·	·	·
COC(=O)[C@@]12C[C@@H](CC(=O)N3CCCC3)C(=O)N(Cc3ccco3)C1=CCC(C)(C)C2	·	–	·	·	·	·	·
C/C=C(/CCC1NCCc2c1[nH]c1ccccc21)[Si](C)(C)C (stereo not drawn)	·	–	·	·	·	·	·
CN(C)CCCNc1cc(C(C)(C)C)nc2c(-c3ccc(Cl)cc3)cnn12	–	–	–	–	–	–	–
COC(=O)c1c(C)[nH]c(C(=O)COC(=O)CCNS(=O)(=O)c2cccc(C(F)(F)F)c2)c1C	–	–	·	–	–	–	–
COC(=O)Cc1nnn2c1[C@H](C)[C@@H](OC)c1cccc(Cl)c1-2	·	–	·	·	·	·	·
C#CCN1C(=O)[C@]2(OCCC=C[C@H]2C)c2cc(OC)ccc21	·	–	·	·	·	·	·
CCOC(=O)C1=C(C)NC2=C(C(=O)c3ccccc32)C1c1cccc2ccccc12 (stereo not drawn)	–	–	–	–	–	·	·
Nc1[nH]c(C(=O)c2ccccc2)c(-c2ccncc2)c1C(=O)NCc1ccc(Cl)cc1	·	–	·	·	·	·	·
CC1(c2ccc([N+](=O)[O-])cc2)NC(=O)N(CC(=O)Nc2ccc(N3CCCCC3)cc2)C1=O (stereo not drawn)	–	–	·	–	–	48	–
CCc1c(C)sc(NC(=S)Nc2nc(C)cc(C)n2)c1C(=O)OC	–	–	–	–	–	45	–
CC(C)Nc1ncnc2c1ncn2[C@H]1CN(Cc2ccco2)C[C@@H](CO)O1	·	–	·	·	·	·	·
COc1ccccc1NC(=O)C1CCCN(c2nc(C)cc(C)n2)C1 (stereo not drawn)	–	–	–	–	–	·	·
O=C(CS(=O)(=O)c1ccccc1)Nc1ccccc1Br	·	–	·	·	·	·	·
CN(c1ccccc1)S(=O)(=O)c1ccc(Cl)c(C(=O)Nc2ccc(N3CCOCC3)cc2)c1	–	–	–	–	–	·	·
CC(=O)c1c(C)[nH]c(C(=O)CN2CCN(S(=O)(=O)c3ccc(C(C)C)cc3)CC2)c1C	–	–	·	–	–	–	–
CCc1ccc(NC(=O)[C@@H](NC(=O)[C@@H]2Cc3ccccc3CN2)C(C)CC)cc1 (stereo partly drawn)	–	–	–	77	–	–	–
Fc1ccc2c(c1)Sc1ccc(Cl)cc1CC2N1CCN(CCC2OCCO2)CC1 (stereo not drawn)	–	–	·	–	–	–	–
COc1cc2c(cc1[N+](=O)[O-])-c1ccc([N+](=O)[O-])cc1C2	·	–	·	·	·	·	·
CS(=O)(=O)c1ccc2nc(NC(=O)Nc3ccc(Cl)cc3)sc2c1	–	–	–	–	–	·	·
CNC(=S)N(C1=NCC(c2ccc([N+](=O)[O-])cc2)S1)c1ccccc1 (stereo not drawn)	–	–	–	–	–	–	–
O=C(OCc1ccc(COC(=O)c2cccnc2Cl)cc1)c1cccnc1Cl	–	–	–	58	–	30	36
O=C(COc1ccc(Cl)cc1)Nc1cccc(S(=O)(=O)NCc2ccco2)c1	–	–	·	–	–	–	–
CCOC(=O)CSc1nnc(-c2ccc(NS(=O)(=O)c3ccc(C)cc3)cc2)o1	–	–	–	–	–	36	27
Cc1noc(C)c1C(=O)OCC(=O)c1cc(C)n(Cc2ccccc2Cl)c1C	–	–	–	49	–	–	–
Cc1ccc([N+](=O)[O-])cc1NC(=O)CN(C1CCCCC1)S(=O)(=O)c1ccc(Cl)cc1	·	–	–	·	·	·	·
Cc1noc(/C=C/c2ccc(-c3ccccc3Cl)o2)c1[N+](=O)[O-]	–	·	–	–	–	74	43
O=C(Nc1cccc2cccnc12)c1ccccc1Cl	–	–	·	–	–	·	·
